Laboratory results taken from ChEMBL document CHEMBL5724801, “EUbOPEN Chemogenomics Library - Multiplex” (2024).
Values joined by “and” are separate entries in the source; they are usually repeats but may differ in a detail not shown here. Equal values may be shown once.

System: Fibroblast
Assay: Multiplex assay against human fibroblast
Type: toxicity, cell-based
Procedure, shortened: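 On a CQ1 microscope at 37°C and 5% CO2, live cells were imaged after compound addition. They had been stained at seeding with Hoechst33342, BioTracker Green Microtubule Cytoskeleton Dye, MitoTracker Red and Annexin V Alexa Fluor 680. CellPathfinder machine-learning gating assigned cells to Hoechst high-intensity objects or normal cells, normal cells to healthy, pyknosed or fragmented nuclei, and pyknosed cells to mitotic or apoptotic. Tubulin, mitochondrial-mass and membrane-permeability phenotypes are per cents of healthy-nucleus cells.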

[1] = 12 h, 1 µM, compound concentration 1 uM
[2] = 12 h, 10 µM, compound concentration 10 uM
[3] = 24 h, 1 µM, compound concentration 1 uM
[4] = 24 h, 10 µM, compound concentration 10 uM
[5] = 48 h, 1 µM, compound concentration 1 uM
[6] = 48 h, 10 µM, compound concentration 10 uM

COc1ccc2c(c1OCc1ccccc1)C[C@@H](C(=O)O)N(C(=O)C(c1ccccc1)c1ccccc1)C2 [OLODANRIGAN]
Population Apoptotic (%) [1]: 46% and 38% | Population Fragmented Nuclei (%) [1]: 17% and 21% | Population Healthy Nuclei (%) [1]: 63% and 50% | Population Hoechst High Intensity Objects (%) [1]: 7% and 1% | Population Membrane Permeable-Phenotype (%) [1]: 1% and 9% | Population Mitochondria Different-Phenotype (%) [1]: 2% and 5% | Population Mitotic Cells (%) [1]: 53% and 61% | Population Normal (%) [1]: 92% and 98% | Population Pyknosed Nuclei (%) [1]: 19% and 27% | Population Tubulin-Different-Phenotype (%) [1]: 29% and 57% | Total Cell Count [1]: 157 and 154 | Population Apoptotic (%) [2]: 31% and 34% | Population Fragmented Nuclei (%) [2]: 11% and 18% | Population Healthy Nuclei (%) [2]: 65% and 54% | Population Hoechst High Intensity Objects (%) [2]: 0% and 5% | Population Membrane Permeable-Phenotype (%) [2]: 1% and 6% | Population Mitochondria Different-Phenotype (%) [2]: 7% | Population Mitotic Cells (%) [2]: 68% and 65% | Population Normal (%) [2]: 99% and 94% | Population Pyknosed Nuclei (%) [2]: 23% and 26% | Population Tubulin-Different-Phenotype (%) [2]: 28% and 46% | Total Cell Count [2]: 140 and 162 | Population Apoptotic (%) [3]: 65% and 38% | Population Fragmented Nuclei (%) [3]: 18% and 21% | Population Healthy Nuclei (%) [3]: 66% and 53% | Population Hoechst High Intensity Objects (%) [3]: 6% and 2% | Population Membrane Permeable-Phenotype (%) [3]: 0% and 9% | Population Mitochondria Different-Phenotype (%) [3]: 1% and 7% | Population Mitotic Cells (%) [3]: 34% and 61% | Population Normal (%) [3]: 93% and 97% | Population Pyknosed Nuclei (%) [3]: 15% and 25% | Population Tubulin-Different-Phenotype (%) [3]: 26% and 46% | Total Cell Count [3]: 159 and 146 | Population Apoptotic (%) [4]: 53% and 58% | Population Fragmented Nuclei (%) [4]: 10% and 17% | Population Healthy Nuclei (%) [4]: 68% and 62% | Population Hoechst High Intensity Objects (%) [4]: 2% and 3% | Population Membrane Permeable-Phenotype (%) [4]: 1% and 4% | Population Mitochondria Different-Phenotype (%) [4]: 3% and 4% | Population Mitotic Cells (%) [4]: 46% and 41% | Population Normal (%) [4]: 97% and 96% | Population Pyknosed Nuclei (%) [4]: 21% and 19% | Population Tubulin-Different-Phenotype (%) [4]: 21% and 50% | Total Cell Count [4]: 136 and 153 | Population Apoptotic (%) [5]: 42% and 41% | Population Fragmented Nuclei (%) [5]: 27% and 31% | Population Healthy Nuclei (%) [5]: 58% and 52% | Population Hoechst High Intensity Objects (%) [5]: 3% and 1% | Population Membrane Permeable-Phenotype (%) [5]: 0% and 1% | Population Mitochondria Different-Phenotype (%) [5]: 2% and 4% | Population Mitotic Cells (%) [5]: 57% and 58% | Population Normal (%) [5]: 96% and 98% | Population Pyknosed Nuclei (%) [5]: 14% and 15% | Population Tubulin-Different-Phenotype (%) [5]: 20% and 40% | Total Cell Count [5]: 154 and 156 | Population Apoptotic (%) [6]: 57% and 61% | Population Fragmented Nuclei (%) [6]: 15% and 29% | Population Healthy Nuclei (%) [6]: 69% and 58% | Population Hoechst High Intensity Objects (%) [6]: 5% and 7% | Population Membrane Permeable-Phenotype (%) [6]: 1% and 3% | Population Mitochondria Different-Phenotype (%) [6]: 5% | Population Mitotic Cells (%) [6]: 42% and 38% | Population Normal (%) [6]: 94% and 92% | Population Pyknosed Nuclei (%) [6]: 15% and 12% | Population Tubulin-Different-Phenotype (%) [6]: 27% and 45% | Total Cell Count [6]: 146 and 163

COc1cc(OC2CCN(C(C)=O)CC2)ccc1C(=O)N1CCC(N2C(=O)OCc3ccccc32)CC1
Population Apoptotic (%) [1]: 41% and 40% | Population Fragmented Nuclei (%) [1]: 12% and 29% | Population Healthy Nuclei (%) [1]: 64% and 52% | Population Hoechst High Intensity Objects (%) [1]: 5% and 3% | Population Membrane Permeable-Phenotype (%) [1]: 2% and 0% | Population Mitochondria Different-Phenotype (%) [1]: 5% and 3% | Population Mitotic Cells (%) [1]: 58% and 59% | Population Normal (%) [1]: 94% and 96% | Population Pyknosed Nuclei (%) [1]: 22% and 17% | Population Tubulin-Different-Phenotype (%) [1]: 32% and 34% | Total Cell Count [1]: 157 and 159 | Population Apoptotic (%) [2]: 52% and 37% | Population Healthy Nuclei (%) [2]: 73% and 40% | Population Hoechst High Intensity Objects (%) [2]: 3% and 6% | Population Membrane Permeable-Phenotype (%) [2]: 0% and 2% | Population Mitochondria Different-Phenotype (%) [2]: 6% and 10% | Population Mitotic Cells (%) [2]: 48% and 62% | Population Normal (%) [2]: 96% and 93% | Population Pyknosed Nuclei (%) [2]: 16% and 28% | Population Tubulin-Different-Phenotype (%) [2]: 54% and 56% | Total Cell Count [2]: 161 and 134 | Population Apoptotic (%) [3]: 63% and 48% | Population Fragmented Nuclei (%) [3]: 19% and 28% | Population Healthy Nuclei (%) [3]: 63% and 51% | Population Hoechst High Intensity Objects (%) [3]: 1% | Population Membrane Permeable-Phenotype (%) [3]: 0% and 5% | Population Mitochondria Different-Phenotype (%) [3]: 4% and 3% | Population Mitotic Cells (%) [3]: 36% and 51% | Population Normal (%) [3]: 98% | Population Pyknosed Nuclei (%) [3]: 17% and 19% | Population Tubulin-Different-Phenotype (%) [3]: 32% and 31% | Total Cell Count [3]: 170 and 155 | Population Apoptotic (%) [4]: 36% and 43% | Population Fragmented Nuclei (%) [4]: 13% and 34% | Population Healthy Nuclei (%) [4]: 74% and 48% | Population Hoechst High Intensity Objects (%) [4]: 7% | Population Membrane Permeable-Phenotype (%) [4]: 1% and 3% | Population Mitochondria Different-Phenotype (%) [4]: 7% and 10% | Population Mitotic Cells (%) [4]: 63% and 56% | Population Normal (%) [4]: 92% | Population Pyknosed Nuclei (%) [4]: 11% and 17% | Population Tubulin-Different-Phenotype (%) [4]: 39% and 70% | Total Cell Count [4]: 172 and 145 | Population Apoptotic (%) [5]: 40% and 58% | Population Fragmented Nuclei (%) [5]: 14% and 32% | Population Healthy Nuclei (%) [5]: 70% and 52% | Population Hoechst High Intensity Objects (%) [5]: 7% and 3% | Population Membrane Permeable-Phenotype (%) [5]: 0% and 4% | Population Mitochondria Different-Phenotype (%) [5]: 5% and 4% | Population Mitotic Cells (%) [5]: 59% and 41% | Population Normal (%) [5]: 92% and 96% | Population Pyknosed Nuclei (%) [5]: 14% and 15% | Population Tubulin-Different-Phenotype (%) [5]: 35% and 43% | Total Cell Count [5]: 160 and 163 | Population Apoptotic (%) [6]: 57% and 56% | Population Healthy Nuclei (%) [6]: 79% and 51% | Population Hoechst High Intensity Objects (%) [6]: 5% and 3% | Population Membrane Permeable-Phenotype (%) [6]: 0% and 3% | Population Mitochondria Different-Phenotype (%) [6]: 13% and 10% | Population Mitotic Cells (%) [6]: 42% and 43% | Population Normal (%) [6]: 94% and 96% | Population Pyknosed Nuclei (%) [6]: 9% and 12% | Population Tubulin-Different-Phenotype (%) [6]: 51% and 69% | Total Cell Count [6]: 155 and 134
